OX1R antag-1: antagonists of human orexin 1 receptor (OX1R); OX1R-expressing cells, FRET antagonist read-out; inhibition, % at 6.6 µM; 330,000 compounds, 1.8% hits; AID 485270; in the data active = inhibition mostly above about 38%, no sharp cut-off; inactive = mostly below about 40%;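 note: 0% = agonist challenge alone and 100% = reference antagonist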
TAAR1 antag: human TAAR1 antagonism | Q96RJ0 | inhibition, % at 3 µM | CHO RD-HGA16 TAAR1, Fluo-8 calcium fluorescence, antagonist | 360,000 compounds, 1.5% hits;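 active = inhibition above a per-plate cutoff, the mean inhibition of test compounds on that plate plus 3 SD, cut at about 49% in these data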;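 note: 0% = DMSO plus EC80 beta-PEA response and 100% = DMSO alone without agonist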
Target sequence (Q96RJ0 whole entry, looked up): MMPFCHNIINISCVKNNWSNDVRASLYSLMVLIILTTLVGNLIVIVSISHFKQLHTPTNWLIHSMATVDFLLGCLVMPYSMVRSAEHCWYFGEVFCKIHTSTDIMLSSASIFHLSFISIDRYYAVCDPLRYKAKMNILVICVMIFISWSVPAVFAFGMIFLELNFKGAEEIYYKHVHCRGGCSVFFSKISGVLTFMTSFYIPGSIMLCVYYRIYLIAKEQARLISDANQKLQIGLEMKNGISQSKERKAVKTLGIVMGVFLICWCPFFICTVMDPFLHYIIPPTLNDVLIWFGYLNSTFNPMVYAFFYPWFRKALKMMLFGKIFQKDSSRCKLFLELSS
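Material: RD-HGA16 CHO cells with stable hTAAR1 and Gα16; Dosing: single nominal final test compound concentration of 3 µM; Schedule: seeding 17-24 h prior, 75-min 37 °C, 30-min RT dye loading; Detection: kinetic Fluo-8 calcium fluorescence measurement; Measure: % inhibition from peak post-agonist over basal fluorescence ratio; Benchmarks: vehicle and agonist controls.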
OX1R antag-2: blocks the human orexin 1 receptor. O43613. CHO/OX1R cells, Fluo-8 calcium fluorescence, orexin A. inhibition, % at 5 µM. 330,000 compounds, 0.43% hits;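 active = inhibition above its plate's threshold, mean inhibition of all tested compounds on the plate plus 3 SD, cut at about 37% in these data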;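 note: 0% = orexin A challenge wells and 100% = SB-334867-A antagonist wells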
GPR7 antagonist: antagonists of human GPR7 (neuropeptides B/W receptor 1); P48145; GPR7-expressing cells, fluorescence antagonist assay; inhibition, % at 4.4 µM; 290,000 compounds, 1.1% hits; AID 1861; in the data active = inhibition above about 16%, passing the limit was not always enough;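 note: cells stimulated with the agonist NPW; 0% = agonist with vehicle and 100% = vehicle without agonist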
Target sequence (P48145 whole entry, looked up): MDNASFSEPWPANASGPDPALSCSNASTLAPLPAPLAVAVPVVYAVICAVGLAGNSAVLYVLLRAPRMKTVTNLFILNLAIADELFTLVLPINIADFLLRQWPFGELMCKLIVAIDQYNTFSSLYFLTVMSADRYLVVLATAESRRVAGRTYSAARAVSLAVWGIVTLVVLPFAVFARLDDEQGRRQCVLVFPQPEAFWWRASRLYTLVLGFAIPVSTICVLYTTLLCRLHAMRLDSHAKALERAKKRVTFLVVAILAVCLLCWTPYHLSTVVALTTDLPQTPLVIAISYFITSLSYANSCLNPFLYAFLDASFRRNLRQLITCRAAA
TAAR1 agonist: human TAAR1 agonism. Q96RJ0. activation, % at 3 µM. CHO RD-HGA16 TAAR1, Fluo-8 calcium fluorescence; vehicle wells 0%, saturating PEA agonist 100%. 360,000 compounds, 0.99% hits;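 active = activation above the mean activation of all test compounds in the run plus 3 SD, cut at about 38% in these data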
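System: CHO-derived RD-HGA16 cells with stable Gα16 and human TAAR1. Times: 17-24 h plating, Fluo-8 75 min 37 °C, 30 min RT. Measured by: calcium-sensitive Fluo-8 signal, excitation 470-495, emission 515-575 nm. Read-out basis: % activation relative to PEA EC100 response. Control set: DMSO and PEA EC100. Repeats: no replicates (n 1).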
CHO parental Ca: counter-screen for OX1R antagonists: effect in parental CHO cells | 330,000 compounds, 0.63% hits | parental CHO-K1, ATP-induced calcium, Fluo-8 fluorescence | AID 463079 | inhibition, % at 5.6 µM;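 active = inhibition above that plate's mean sample inhibition plus 3 SD, cut at about 26% in these data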;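 note: 0% = ATP-challenged DMSO wells and 100% = DMSO wells without ATP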
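test system = CHO parental line | reagent = ATP stimulus | measured by = intracellular calcium via Fluo-8 no-wash fluorescent dye | control set = ATP and no-ATP DMSO wells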
An asterisk follows results filed as active; . = not tested or not shown. Sampled rows, rich in hits. Any-hit rate of the full collection: about 4.6%.

SMILES | OX1R antag-1 | TAAR1 antag | OX1R antag-2 | GPR7 antagonist | TAAR1 agonist | CHO parental Ca
COc1ccc2cc(-c3cc(C(=O)OCC(=O)Nc4c(C)n(C)n(-c5ccccc5)c4=O)c4ccccc4n3)ccc2c1 | . | 66* | . | -4 | 13 | .
COc1cccc(NC(=O)c2cc3ccccc3o/c2=N\O)c1 | 24 | 25 | -24 | 0 | 7 | -11
COc1cccc(NC(=O)CN(C)C(=O)c2ccccc2OCC(=O)Nc2cccc(C(F)(F)F)c2)c1 | 41 | 48 | -11 | . | 15 | -21
Cc1ccc(C)c(-c2cc(C(=O)Nc3nccs3)c3ccccc3n2)c1 | 10 | 51* | -10 | -13 | 15 | -21
Oc1ccc(Nc2nc(-c3ccccc3)nc3ccccc23)cc1 | -5 | . | -11 | -6 | . | 6
CCc1c(C)nc(SCC(=O)c2cccs2)c(C#N)c1C | 64* | 9 | -4 | 8 | 12 | -6
CC(C)(C)C(=O)COC(=O)c1ccc(N)c([N+](=O)[O-])c1 | 19 | 0 | -1 | -10 | 5 | -6
CC[C@H](C)[C@@H]1NC(=O)c2cc([N+](=O)[O-])cc(I)c2SC[C@@H](C(N)=O)NC(=O)[C@H](CCCCN)NC1=O | 61* | -1 | 0 | -3 | 7 | -8
CC(=O)c1cccc(OC(=O)Oc2cccc(C(C)=O)c2)c1 | . | -2 | . | . | 1 | .
COC(=O)Nc1nc2c(C)cccc2s1 | 10 | -10 | -17 | -12 | 5 | -9
NC(=O)COC(=O)CNC(=O)c1cc(Cl)cc([N+](=O)[O-])c1 | 53* | 21 | -15 | -2 | 6 | 1
O=S(=O)(Nc1nc2ccccc2nc1Cl)c1cccc(C(F)(F)F)c1 | 50* | -5 | -17 | -16 | 2 | 6
Cc1ccc(-c2csc(NC(=O)C3=NN(c4ccccc4)C(=O)CC3)n2)cc1 | 25 | 52* | -5 | 2 | 12 | 20
O=C1C=CC(=O)N1c1cccc(-c2ccccc2)c1 | 24 | 69* | 45* | 1 | 15 | 27
COc1ccc2c(c1)Cc1sc(NC(=O)c3ccco3)nc1-2 | 65* | -14 | -6 | 15 | 5 | -18
Cc1ccc(S(=O)(=O)NCCC(=O)OCc2ccc([N+](=O)[O-])cc2)cc1C | 14 | 50* | 17 | . | 1 | 41*
S=c1[nH]nc(-c2ccncc2)n1/N=C/C(Cl)=C\c1ccccc1 | 42* | -13 | -28 | 6 | 52* | -19
CN(C)c1ccc(NC(=O)Nc2csc3ccccc23)cc1 | 57* | -14 | 29 | 0 | 7 | -15
O=C1c2ccccc2-c2onc3ccc(Oc4ccccc4)c1c23 | 15 | 67* | -9 | -5 | 43* | 1
COc1ccc(-c2cc(C(=O)NCc3ccco3)c3ccccc3n2)c(OC)c1 | 4 | 17 | -26 | 8 | 5 | -15
CCN(C1CCCCC1)S(=O)(=O)c1ccc(S(=O)(=O)NCc2ccncc2)cc1 | 34 | 1 | 0 | 21* | 18 | 6
CCc1cc(=O)oc2cc(OCC(=O)N3CCC(C(=O)O)CC3)ccc12 | 6 | -11 | 11 | -11 | 1 | -11
O=[N+]([O-])c1ccc2nc(NN=Cc3ccc(O)cc3)sc2c1 | . | 51* | . | . | 12 | .
CC1CCCC(NC(=O)COC(=O)c2ccc([N+](=O)[O-])s2)C1C (configuration not stated) | 44* | -7 | 12 | . | 4 | 2
Cc1c(C(=O)NCCc2ccc3c(c2)OCCO3)oc2ccccc12 | 38* | 29 | 5 | 1 | 10 | -8
SMILES | OX1R antag-1 | TAAR1 antag | OX1R antag-2 | GPR7 antagonist | TAAR1 agonist | CHO parental Ca
COc1ccc(N2CCN(C(=O)[C@H](C)N3C(=O)C4CC=CCC4C3=O)CC2)cc1 (some centres not stated) | 5 | -8 | -13 | . | 2 | -2
Cc1ccc(C)c(N2CCN(C(=O)c3cc4c(C)nc5ccccc5c4o3)CC2)c1 | 36 | 18 | -67 | 5 | 5 | -34
O=S(=O)(c1ccc(C2CCCCC2)cc1)N1CCCC1 | 12 | 11 | -8 | -10 | 7 | 52*
COc1ccccc1C(=O)NCC(=O)OCC(=O)Nc1cccc(S(=O)(=O)N2CCCCCC2)c1 | 5 | 18 | -48 | -8 | 7 | -28
Cc1cc(C)c(C#N)c(SCC(=O)Nc2ccc(S(=O)(=O)Nc3onc(C)c3C)cc2)n1 | 7 | -34 | -17 | 5 | 3 | -5
Cc1cc(C(=O)N/N=C/c2ccc(Cl)c([N+](=O)[O-])c2)c(C)n1-c1ccc(F)cc1 | 29 | 17 | -21 | -10 | -2 | -10
CC1Cc2cc(-c3csc(NC(=O)Cc4cccs4)n3)ccc2N1S(C)(=O)=O (configuration not stated) | 17 | 61* | 30 | -3 | 17 | 14
COc1ccc(N(CC(=O)NCc2ccccn2)S(=O)(=O)c2ccccc2[N+](=O)[O-])c(OC)c1 | 16 | 16 | -20 | -2 | 3 | -15
COc1ccc(Nc2cc(Nc3ccccc3)ncn2)cc1 | -4 | -6 | -9 | -9 | 1 | 3
Cc1ccc(-c2nc(CS(=O)CC(=O)NCCC(C)C)c(C)o2)cc1 (configuration not stated) | 5 | . | -26 | -17 | . | -12
CCOC(=O)c1c(C)[nH]c(C)c1S(=O)(=O)NCc1ccccc1OCC | 62* | -17 | 14 | -9 | 2 | -3
COc1ccc(-c2noc(CCC(=O)N3CCN(c4ccccc4OC)CC3)n2)cc1 | 2 | 27 | -11 | . | 6 | -19
CCc1ccc(N/C(=N/c2nc(C)cc(C)n2)NC(C)=O)cc1 | 3 | -11 | -8 | -21 | -4 | -20
CCN(Cc1ccccc1)C(c1cc2cc(C)ccc2[nH]c1=O)c1nnnn1CCOC (configuration not stated) | 25 | 4 | -11 | -3 | 9 | -14
COc1cccc2nc3cc(C)c(C)cc3nc12 | 68* | -16 | -19 | -7 | 6 | -12
CS(=O)(=O)NCCSc1nnnn1-c1ccccc1 | 6 | 6 | 9 | 18* | 7 | -2
COc1cc(C(=O)NCCc2ccc3c(c2)OCO3)cc(OC)c1OC | . | -13 | . | . | 3 | .
COC(=O)C1=C(C)N(Cc2cccc(C(F)(F)F)c2)C(=NCc2ccc(C(F)(F)F)cc2)NC1c1ccc(F)cc1 (configuration not stated) | . | 34 | . | . | 27 | .
O=c1[nH]c2ccccc2nc1Cc1ccc([N+](=O)[O-])cc1 | 28 | -5 | -14 | -5 | -2 | -14

Screening results from PubChem.
